Source: PubChem BioAssay (Johns Hopkins Ion Channel Center)
A selection: hits, their analogues and other compounds. The true share with any hit is near 3.1%.
hERG protect: hERG rescue from dofetilide block, primary screen, cell-based, CHO-hERG, FluxOR thallium flux, dofetilide IC70 | AID 1511, 2009 | hit rate 0.51% among 310,000 | dofetilide IC70 present | Voltage-gated inwardly rectifying potassium channel KCNH2 (Homo sapiens), Q12809 | activation (rescue from dofetilide block), less the hit threshold, % at 10 µM;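 active means activation above the mean of controls blocked by dofetilide plus 5 SD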;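 further: thallium influx through hERG after potassium depolarization seen as dye fluorescence rise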
KCNQ1 inh: inhibitors of human KCNQ1 channel, primary screen, cell-based, thallium flux, high-throughput | Potassium voltage-gated channel subfamily KQT member 1 (Homo sapiens), P51787 | CHO-K1 KCNQ1, FluxOR thallium flux fluorescence; active compounds read high | B-score at 10 µM | hit rate 1.3% among 310,000 | AID 2642, 2010;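 active means compounds whose thallium flux B-score, printed positive for inhibition, exceeds three library SD while starting fluorescence stays within three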;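 further: channel opened by potassium depolarization with thallium stimulus after 20 min compound exposure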
KCNK3 block: human KCNK3 channel inhibitors, primary screen, CHO cells, FluxOR thallium flux, B-score; Potassium channel subfamily K member 3 (Homo sapiens), O14649; FluxOR fluorescence; active compounds read low; B-score at 10 µM; hit rate 0.84% among 340,000; AID 602410, 2012;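 active means B-score under library mean minus 4 SD, starting fluorescence ratio at most library mean plus 5 SD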;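 further: more negative B-score means stronger inhibition of thallium flux through KCNK3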
KCNQ1 act: potentiators or activators of KCNQ1 channel, primary screen, cell-based, thallium flux, high-throughput. hit rate 0.35% among 310,000. B-score at 10 µM. AID 2648, 2010. Potassium voltage-gated channel subfamily KQT member 1 (Homo sapiens), P51787. CHO-K1 KCNQ1, thallium flux FluxOR fluorescence; active compounds read high;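 active means fluorescence ratio B-score, a plate-corrected score, at least three library SD, with initial intensity B-score within 5 SD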
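System: CHO-K1 cells stably expressing KCNQ1 / Medium: assay buffer for compound exposure, DMSO matched across wells / Reagent: thallium- and potassium-containing depolarizing buffer / Compound: one concentration, matched DMSO / Incubation: 20 min compound pretreatment at room temperature / Measured by: kinetic FluxOR fluorescence, 10 s baseline plus 110 s post-stimulus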
KCNK9 inh: KCNK9 potassium channel inhibitors, primary screen, HEK293 cells, thallium flux | Potassium channel subfamily K member 9 (Homo sapiens), Q9NPC2 | FluxOR thallium flux fluorescence; active compounds read low | B-score at 10 µM | hit rate 1.2% among 310,000;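 active means ratio B-score over 3 SD below the library mean, with starting fluorescence within 5 SD of its mean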;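 further: negative B-score means less thallium flux so channel inhibition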
Target sequence (Q9NPC2 whole entry, looked up): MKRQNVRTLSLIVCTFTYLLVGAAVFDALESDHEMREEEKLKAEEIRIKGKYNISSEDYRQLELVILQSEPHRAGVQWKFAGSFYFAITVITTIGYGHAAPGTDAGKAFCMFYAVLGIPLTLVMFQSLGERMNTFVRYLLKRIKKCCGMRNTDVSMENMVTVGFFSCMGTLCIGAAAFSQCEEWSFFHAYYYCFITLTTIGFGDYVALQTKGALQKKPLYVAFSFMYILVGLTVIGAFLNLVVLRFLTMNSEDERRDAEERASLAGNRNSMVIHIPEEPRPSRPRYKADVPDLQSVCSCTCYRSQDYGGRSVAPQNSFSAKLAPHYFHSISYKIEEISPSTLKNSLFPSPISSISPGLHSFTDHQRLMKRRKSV
An asterisk follows results filed as active; i = inactive; nt = not tested or not shown.

SMILES	hERG protect	KCNQ1 inh	KCNK3 block	KCNQ1 act	KCNK9 inh
O=C(NN=C1c2ccccc2-c2ccccc21)c1cccc(Br)c1	46*	i	i	18*	i
CCN(C(=O)COC(=O)CSc1ccc(F)cc1)c1c(N)n(Cc2ccccc2)c(=O)[nH]c1=O	nt	nt	i	nt	nt
O=C(c1ccc(Cl)cc1)C1C2C(=O)N(c3ccccc3)C(=O)C2C2CCCN21 (stereo unspecified)	-16	i	i	i	i
Cc1nn(C)c(C(=O)NC(=S)Nc2ccccc2Br)c1Cl	17*	i	i	22*	i
CCCCCc1ccc(OCCC[n+]2ccccc2)c(CCCCC)c1	-18	i	i	i	i
Cc1cc(C)c(-c2cc(NC(=O)COC(=O)c3ccc(C#N)cc3)n(-c3ccccc3)n2)cc1C	-2	i	i	i	i
CC1=C(C(=O)Nc2ccccc2)C(c2ccco2)C(C#N)=C(SCC(=O)Nc2cccc(C)c2C)N1 (stereo unspecified)	-7	i	i	i	i
O=C(NCC(=O)N1CCN(S(=O)(=O)c2ccc3c(c2)OCCO3)CC1)c1ccccc1Cl	nt	nt	i	nt	nt
O=[N+]([O-])c1ccc(N/N=C2\CC3CC=CC23)cc1 (stereo unspecified)	-28	i	i	i	i
COc1ccc(C(C[N+](=O)[O-])c2c(-c3ccccc3)cc3ccccn23)cc1 (stereo unspecified)	-11	8*	i	i	i
S=C1N(c2ccccc2)C(c2ccccc2)N2CCCN12 (stereo unspecified)	-7	i	i	8*	i
O=C(CC(=O)c1ccccc1)CC(O)(C=Cc1ccccc1)c1ccccc1 (stereo unspecified)	nt	nt	-9.1*	nt	nt
Cc1ccc2c(CC(=O)N3CCN(S(=O)(=O)c4ccccc4)CC3)coc2c1	nt	nt	i	nt	nt
S=c1nc(C2CCCCC2)[nH]c2ccccc12	10*	i	i	22*	i
CCCCn1c(N)nc2ccccc21	7.5*	i	i	i	i
CN1/C(=C\C(=S)Nc2ccccc2)C(C)(C)c2ccccc21	-4	i	i	i	-6.9*
CCn1cnc2c1c(=O)n(CC(=O)N1CCc3ccccc31)c(=O)n2Cc1ccccc1	-13	i	i	i	i
O=[N+]([O-])c1cccc(/C=N\N=C2c3ccccc3-c3ccccc32)c1O	-19	i	i	i	i
COc1cccc(/C=C(/C(=O)OCC(=O)NC2CCCCCCC2)c2ccccc2)c1	-25	10*	i	i	-9.9*
NC(=O)CSc1nnc(-c2cccc(S(=O)(=O)N3CCCCC3)c2)o1	-11	i	i	i	i
CC(C)(C)n1nc2c(c1NC(=O)COc1ccc(Cl)cc1)CS(=O)(=O)C2	-8	i	i	i	i
CCC(=O)Nc1cccc(C2=NOC3(C2)C[C@H](C(N)=O)N(C(=O)CC#N)C3)c1 (stereo partly specified)	6.2*	i	i	i	i
CC1(C)CC(=O)C2=C(C1)OC(N)=C(C#N)C2c1cccs1 (stereo unspecified)	-6	i	i	i	i
CCOc1ccc(N2Nc3n[nH]c(N)c3N2)cc1	37*	i	i	i	i
CC1Nc2ncnc(N3CCN(c4ccccc4)CC3)c2N(Cc2ccc(Br)cc2)C1=O (stereo unspecified)	-16	i	i	i	-6.7*
SMILES	hERG protect	KCNQ1 inh	KCNK3 block	KCNQ1 act	KCNK9 inh
O=C(NCc1ccncc1)c1cc(C(=O)C2CCCCC2)c[nH]1	6.2*	i	i	i	i
Nn1c(SCC(=O)Nc2ccc(F)cc2)nnc1C1CCCCC1	4.9*	i	i	i	i
O=C(CN1C(=O)NC2(CCCc3ccccc32)C1=O)Nc1ccccc1OC(F)F (stereo unspecified)	nt	nt	i	nt	nt
Cc1cc(N2CCN(c3ccccc3Cl)CC2)n2cc(-c3ccccc3)nc2n1	-18	i	i	i	-12*
CC(=O)NC12CC3CC(C1)CC(C(=O)Oc1ccc(N(C)S(=O)(=O)c4cc(C)ccc4C)cc1)(C3)C2	-8	6*	i	i	i
O=[N+]([O-])c1ccc(O)c(Nc2ncnc3ccc(Br)cc23)c1	-6	7*	i	i	i
Cc1c(NC(=O)C(C)OC(=O)c2cc(-c3cccc4ccccc34)nc3ccccc23)c(=O)n(-c2ccccc2)n1C (stereo unspecified)	-18	6*	i	i	i
Nc1nonc1-n1nnc(C(=O)N/N=C/c2cccc(Cl)c2Cl)c1CN1CCCC1	40*	i	i	i	i
